The target of test [1] is Serine/threonine-protein kinase Chk1 (Homo sapiens) (UniProt O14757). The test is described as follows: Activity of CHK1 at 10 uM. The method, boiled down:
(§1)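 Radiometric kinase assay at 10 µM inhibitor, run in duplicate. c-Abl, CHK1, GSK3β, p70S6K, PKA and PKBα were run in 8 mM MOPS pH 7.0 with 0.2 mM EDTA. MAPK1 and SAPK2α were run in 25 mM Tris pH 7.5 with 0.02 mM EGTA. CK2 was run in 20 mM HEPES pH 7.6, 0.15 M NaCl, 0.1 mM EDTA, 2 mM DTT and 0.1% Triton X-100. All had 10 mM Mg-acetate, 10 µM ATP, [γ-33P]ATP and a peptide substrate; 40 min; H3PO4 stop; P30 filter; scintillation counting.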

The target in test [2] is Casein kinase II (Homo sapiens) (UniProt P67870+P68400+P19784). The experiment in a line: Activity of CK2 at 10 uM. In kind it is protein-complex assay. The method in brief:
as §1

The target in test [3] is Mitogen-activated protein kinase 1 (Homo sapiens) (UniProt P28482). The experiment in a line: Activity of MAPK1 at 10 uM. The method, boiled down: as §1
Test [4] addresses cAMP-dependent protein kinase (PKA) (Homo sapiens) (UniProt P22694+P17612+P22612). The experiment in a line: Activity of PKA at 10 uM. In kind it is protein assay. The method in brief: as §1
In test [5] the test system is HT-29. The test is described as follows: Cell cycle arrest in HT29 cells by accumulation at G0/G1 phase at 50 uM after 3 hrs. In kind it is functional, Homo sapiens. The method in brief: (§2)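 Subconfluent, asynchronous HT-29 cells were treated 3, 6 or 12 h, then pulsed with 10 µM BrdU for 30 min at 37 °C. Cells were fixed in ice-cold 70% ethanol, DNA denatured in 2 M HCl and neutralised with borate. Staining used FITC anti-BrdU, then propidium iodide (0.1 mg/mL) with RNase A. Analysis by flow cytometry with 488 nm laser.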

Test [6] deals with G-361. The experiment in a line: Viability of G361 cells at 100 uM. In kind it is functional, Homo sapiens. The method in brief:
(§3)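 Cells grown in DMEM with 10% FCS and 4 mM glutamine at 37 °C, plated in 96-well format, preincubated 12 h, then exposed 72 h. Live cells measured by Calcein AM (1 h) fluorescence at 485/538 nm; % viable cells given at 100 µM compound.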

Test [7] deals with K562. The test is described as follows: Viability of K562 cells at 100 uM. In kind it is functional, Homo sapiens. The method in brief:
as §3

For test [8], the target named is Cyclin-dependent kinase 1/cyclin B (Homo sapiens, UniProt P06493). The experiment in a line: Inhibition of CDK1/Cyclin B in presence of 100 uM ATP. In kind it is protein-complex assay.
Test [9] has as its system HT-29. The test is described as follows: Inhibition of GAPDH mRNA synthesis in HT29 cells measured as number of copies per 10^6 cells by RT PCR at 50 uM after 6 hrs. In kind it is functional, Homo sapiens. The method in brief: (§4)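 HT-29 cells (5 × 10⁶) treated for 3, 6 or 12 h; total RNA extracted with TRI reagent, 3 µg reverse transcribed with random primers and M-MLV RT (42 °C, 60 min). Absolute transcript copies quantified by TaqMan real-time PCR, 50 cycles, against diluted gene-specific amplicon standards (30–1 000 000 copies); duplicate PCR per sample; values are means of four determinations ± SD.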

Test [10] deals with HT-29. The experiment in a line: Inhibition of GAPDH mRNA synthesis in HT29 cells measured as number of copies per 10^6 cells by RT PCR at 50 uM after 12 hrs. In kind it is functional, Homo sapiens. The method in brief:
as §4

In test [11] the test system is HT-29. The test is described as follows: Inhibition of CEA mRNA synthesis in HT29 cells measured as number of copies per 10^6 cells by RT PCR at 50 uM after 3 hrs. In kind it is functional, Homo sapiens. The method, boiled down: (§5)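 HT-29 cells were treated 3, 6 or 12 h; total RNA extracted with TRI reagent. 3 µg RNA reverse-transcribed with random primers and M-MLV RT at 42 °C for 60 min. CEA transcripts quantified by TaqMan real-time PCR: 50 cycles of 95 °C 15 s and 65 °C 15 s. Absolute copies came from amplicon standards of 30 to 10^6 copies, expressed per 10^6 cells. Samples run in duplicate PCR; values average of four determinations ± SD.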

The test system of test [12] is HT-29. The test is described as follows: Inhibition of CEA mRNA synthesis in HT29 cells measured as number of copies per 10^6 cells by RT PCR at 50 uM after 6 hrs. In kind it is functional, Homo sapiens. The method, boiled down: as §5
Test [13] relates to HT-29. The test is described as follows: Inhibition of EpCAM mRNA synthesis in HT29 cells measured as number of copies per 10^6 cells by RT PCR at 50 uM after 6 hrs. In kind it is functional, Homo sapiens. The method in brief: as §4
The subject of test [14] is HT-29. The experiment in a line: Inhibition of EpCAM mRNA synthesis in HT29 cells measured as number of copies per 10^6 cells by RT PCR at 50 uM after 12 hrs. In kind it is functional, Homo sapiens. The method in brief:
as §4

Test [15] relates to HT-29. The experiment in a line: Cell cycle arrest in HT29 cells by accumulation at S phase at 50 uM after 12 hrs. In kind it is functional, Homo sapiens. The method, boiled down:
as §2

Test [16] relates to HT-29. The test is described as follows: Cell cycle arrest in HT29 cells by accumulation at G2/M phase at 50 uM after 12 hrs. In kind it is functional, Homo sapiens. The method in brief: as §2
Test [17] concerns MCF7. The test is described as follows: Decrease in pRb phosphorylation in MCF7 cells after 24 hrs at 25 uM. In kind it is functional, cell-based. The following applies: Homo sapiens. The method, boiled down: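 MCF7 cells were treated 24 h, lysed in Laemmli buffer and run on 10% SDS-PAGE. Proteins were blotted to nitrocellulose; loading checked with Ponceau-S; blocked with 5% milk in PBS-Tween. Specific antibodies applied overnight (pRb phosphosites Ser780, Ser807, Thr821; p53; p21WAF1), then peroxidase secondary at 1:2000 with ECL detection.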

Molecules are shown by their SMILES. The source made the active and inactive calls. The rule behind the calls is not given here.

What is called IC50 is the point on the concentration scale where inhibition reaches its midpoint.

Serine/threonine-protein kinase Chk1 (Homo sapiens), sequence (O14757 whole entry): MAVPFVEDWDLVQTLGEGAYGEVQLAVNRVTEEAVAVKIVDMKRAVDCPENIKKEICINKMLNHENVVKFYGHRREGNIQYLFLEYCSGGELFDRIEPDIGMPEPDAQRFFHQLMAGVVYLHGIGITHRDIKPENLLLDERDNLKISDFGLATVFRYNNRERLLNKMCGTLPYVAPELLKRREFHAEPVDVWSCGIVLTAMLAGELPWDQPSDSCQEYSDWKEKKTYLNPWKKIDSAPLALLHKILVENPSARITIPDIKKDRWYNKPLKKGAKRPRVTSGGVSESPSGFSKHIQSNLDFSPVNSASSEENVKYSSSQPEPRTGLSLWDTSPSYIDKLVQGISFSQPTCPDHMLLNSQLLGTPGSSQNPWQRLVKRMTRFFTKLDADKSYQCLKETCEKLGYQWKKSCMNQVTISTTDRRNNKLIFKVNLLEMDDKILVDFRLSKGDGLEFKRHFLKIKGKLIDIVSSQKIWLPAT
Mitogen-activated protein kinase 1 (Homo sapiens), sequence (P28482 whole entry): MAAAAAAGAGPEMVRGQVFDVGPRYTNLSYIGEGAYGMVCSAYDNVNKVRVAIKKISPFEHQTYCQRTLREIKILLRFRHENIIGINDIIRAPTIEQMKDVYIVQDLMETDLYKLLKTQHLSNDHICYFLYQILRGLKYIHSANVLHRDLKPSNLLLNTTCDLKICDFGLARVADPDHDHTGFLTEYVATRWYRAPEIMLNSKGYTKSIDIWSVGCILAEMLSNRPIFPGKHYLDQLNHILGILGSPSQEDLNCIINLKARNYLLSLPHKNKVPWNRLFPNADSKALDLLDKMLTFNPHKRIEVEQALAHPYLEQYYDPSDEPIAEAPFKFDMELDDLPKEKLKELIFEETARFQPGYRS

For `Nc1n[nH]c(N)c1/N=N/c1ccc(O)cc1`, the residual activity amounted to 89% in test [1], 65% in test [2], 99% in test [3] and 67% in [4]. Further, the Activity in [5] came to 32.9%; in [6], 8.3%; in test [7], 23%; in test [9] it was 3785908; in test [10], 1811960; in [11] it was 27900. Also, the Activity in test [12] worked out at 22620; in test [13], 5069600; in test [14], 2951620; in test [15], 66%; in test [16] it was 6.8%. Further, the IC50 in [8] was found to be 44 µM. The outcome in [17] was Active.

The values above are taken from ChEMBL document CHEMBL1137343, “4-arylazo-3,5-diamino-1H-pyrazole CDK inhibitors: SAR study, crystal structure in complex with CDK2, selectivity, and cellular effects” (J Med Chem, 2006).
